Compounds with a hit are over-represented: about 3.8% of the library has one in this group of screens.
KCNK9 block – KCNK9 potassium channel inhibitors, primary screen, HEK293 cells, thallium flux | Potassium channel subfamily K member 9 (Homo sapiens), Q9NPC2 | FluxOR thallium flux fluorescence; stronger effect = lower value | B-score at 10 µM | actives 1.2% (n = 310,000) | AID 488922, 2010;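 active means ratio B-score over 3 SD below the library mean, with starting fluorescence within 5 SD of its mean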;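 further: negative B-score means less thallium flux so channel inhibition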
Target sequence (Q9NPC2 whole entry, looked up): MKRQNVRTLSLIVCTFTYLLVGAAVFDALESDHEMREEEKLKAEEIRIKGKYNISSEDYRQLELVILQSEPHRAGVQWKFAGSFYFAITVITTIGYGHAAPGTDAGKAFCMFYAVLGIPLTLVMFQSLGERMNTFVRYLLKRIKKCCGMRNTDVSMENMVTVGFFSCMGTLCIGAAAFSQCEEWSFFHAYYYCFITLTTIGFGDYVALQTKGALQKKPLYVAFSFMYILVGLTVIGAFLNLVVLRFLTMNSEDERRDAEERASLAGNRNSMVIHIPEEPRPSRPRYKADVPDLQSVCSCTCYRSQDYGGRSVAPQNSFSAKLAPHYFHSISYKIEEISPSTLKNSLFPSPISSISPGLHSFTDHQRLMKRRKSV
hERG rescue – hERG rescue from dofetilide block, primary screen, cell-based, CHO-hERG, FluxOR thallium flux, dofetilide IC70; dofetilide IC70 present; activation (rescue from dofetilide block), less the hit threshold, % at 10 µM; actives 0.51% (n = 310,000); AID 1511, 2009;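 active means activation above the mean of controls blocked by dofetilide plus 5 SD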;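 further: thallium influx through hERG after potassium depolarization seen as dye fluorescence rise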
KCNQ1 pot – potentiators or activators of KCNQ1 channel, primary screen, cell-based, thallium flux, high-throughput; actives 0.35% (n = 310,000); CHO-K1 KCNQ1, thallium flux FluxOR fluorescence; stronger effect = higher value; B-score at 10 µM;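 active means fluorescence ratio B-score, a plate-corrected score, at least three library SD, with initial intensity B-score within 5 SD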
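Doses: Single concentration per compound, DMSO matched to controls | Test system: KCNQ1-transfected CHO-K1 cells | Timing: 90 min dye loading and 20 min compound exposure, both at room temperature | Measured by: Kinetic FluxOR thallium fluorescence, 10-s 1-Hz baseline, 110-s post-stimulus read | Medium: Assay buffer with matched DMSO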
KCNQ1 block – inhibitors of human KCNQ1 channel, primary screen, cell-based, thallium flux, high-throughput; actives 1.3% (n = 310,000); CHO-K1 KCNQ1, FluxOR thallium flux fluorescence; stronger effect = higher value; Potassium voltage-gated channel subfamily KQT member 1 (Homo sapiens), P51787; AID 2642, 2010; B-score at 10 µM;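 active means compounds whose thallium flux B-score, printed positive for inhibition, exceeds three library SD while starting fluorescence stays within three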;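 further: channel opened by potassium depolarization with thallium stimulus after 20 min compound exposure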
Kir21 block – inhibitors of mouse Kir2.1 inward-rectifier potassium channel; Inward rectifier potassium channel 2 (Mus musculus), P35561; actives 0.85% (n = 310,000); B-score at 10 µM; HEK293-Kir2.1, FluxOR thallium flux fluorescence; stronger effect = lower value;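 active means fluorescence ratio B-score at or below minus 3 SD of library scores, with starting-brightness B-score within 2 SD, cut at about -4.2 in these data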;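 further: channel flux triggered by added potassium and thallium sulfate stimulus; B-score of peak minus minimum fluorescence over baseline after thallium stimulus; more negative B-score means stronger Kir2.1 block with less thallium influx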
KCNK3 inh – human KCNK3 channel inhibitors, primary screen, CHO cells, FluxOR thallium flux, B-score. B-score at 10 µM. AID 602410, 2012. Potassium channel subfamily K member 3 (Homo sapiens), O14649. FluxOR fluorescence; stronger effect = lower value. actives 0.84% (n = 340,000);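 active means B-score under library mean minus 4 SD, starting fluorescence ratio at most library mean plus 5 SD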;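 further: more negative B-score means stronger inhibition of thallium flux through KCNK3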
KCNQ1 block val – KCNQ1 potassium channel inhibitors, confirmation, cell-based, Tl flux, duplicate. shares compounds with KCNQ1 block. KCNQ1 cell line, FluxOR thallium flux fluorescence. actives 93% (n = 1,600). inhibition, % at 10 µM. AID 588353, 2011;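 active means primary screen active, with duplicate mean exceeding buffer control mean plus 3 SD of buffer wells, cut at about 28% in these data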;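 further: 0% = buffer control ratio and 100% = XE991 inhibitor control ratio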
CHO KCNQ1 ctr – thallium flux effects in parental CHO cells, counter-screen for KCNQ1 inhibitor project, cell-based, Tl flux. shares compounds with KCNQ1 block. parental CHO-K1, FluxOR thallium flux fluorescence ratio; stronger effect = lower value; zero means no signal rise above baseline. fluorescence ratio (Tl flux) at 10 µM. actives 21% (n = 1,600). AID 588366, 2011;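 active means mean of duplicate thallium-flux fluorescence ratios in parental host cells more than 5 SD below the buffer control mean, cut at about 0.38 in these data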;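 further: ratio is peak minus minimum fluorescence divided by baseline fluorescence; actives read low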
KCNQ1 APC inh – KCNQ1 channel inhibitors, confirmation, orthogonal assay, cell-based, automated electrophysiology; actives 20% (n = 490); AID 624120, 2012; shares compounds with KCNQ1 block; calls only at 10 µM; KCNQ1-CHO cells, automated patch clamp current;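 active means KCNQ1 current drop exceeding 3 SD of negative control wells, seen in both duplicate runs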;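 further: steady state current during a 2 s step from -80 to +40 mV; negative values mean current inhibition and positive values mean potentiation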
KCNQ2 spec – KCNQ2 channel inhibition, selectivity assay for KCNQ1 inhibitor project, cell-based. shares compounds with KCNQ1 block. KCNQ2 cells, FluxOR thallium flux fluorescence. inhibition, % at 10 µM. actives 71% (n = 1,600). AID 651746, 2012;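 active means mean percent inhibition of the KCNQ2 thallium signal more than 5 SD above the buffer-only control wells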;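 further: KCNQ2 expressed in CHO cells; 0% = buffer control wells and 100% = XE-991 inhibitor control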
KCNQ1-KCNE1 inh – KCNQ1/KCNE1 channel inhibition, selectivity assay for KCNQ1 inhibitor project, CHO-K1 cells, thallium flux, FluxOR; shares compounds with KCNQ1 block; FluxOR thallium flux fluorescence; inhibition, % at 10 µM; actives 77% (n = 1,600);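 active means mean percent inhibition of duplicate wells above the buffer-only control mean plus 3 SD of those controls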;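 further: 0% = buffer only wells and 100% = XE-991 inhibitor control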
* hit, by the source's call; i = inactive; / = not tested or not shown.

SMILES | KCNK9 block | hERG rescue | KCNQ1 pot | KCNQ1 block | Kir21 block | KCNK3 inh | KCNQ1 block val | CHO KCNQ1 ctr | KCNQ2 spec | KCNQ1-KCNE1 inh | others
Cc1cc(C(=O)NC2CCCc3c2cnn3-c2ccc(C)c(C)c2)n(C)n1 (stereo unspecified) | i | -14.7 | i | 11* | 0.38 | i | 101.5* | 0.466 | 90.7%* | 84.5%* | KCNQ1 APC inh=i
Cc1cc2c(cc1C)NC(c1c(C)n(C)n(-c3ccccc3)c1=O)C1=C(CC(C)(C)CC1=O)N2 (stereo unspecified) | i | -20.9 | i | 15* | -4.65 | i | 0.0 | 0.476 | i | i
CCOC(=O)C(Cc1ccccc1)NC(C)=O (stereo unspecified) | i | -2.5 | i | i | 2.07 | i | / | / | / | /
O=C(Nc1nccs1)c1cc(-c2ccco2)nc2ccccc12 | i | -20.6 | i | i | 1.68 | i | / | / | / | /
COc1cc(NC(=O)c2cc3ccccc3cc2O)c(OC)cc1Cl | i | -7.2 | i | i | 0.36 | i | / | / | / | /
COc1ccccc1CNC(=O)COc1cc2c(c3oc(=O)cc(C)c13)CCC(C)(C)O2 | i | -10.1 | i | i | -0.12 | i | / | / | / | /
CSc1ncccc1C(=O)OCC(=O)N(CC(C)C)C1CCS(=O)(=O)C1 (stereo unspecified) | i | -9.1 | i | i | 0.62 | i | / | / | / | /
COc1ccc(OC)c(NC(=O)Nc2c(O)ccc3ccccc23)c1 | i | -8.7 | i | 12* | -0.26 | i | 0.0 | 0.619 | i | 48.0%*
CC(=O)Oc1ccc([C@@H]2COc3c(ccc4c3C=CC(C)(C)O4)C2)c(OC(C)=O)c1 | i | -10.4 | i | 7* | -0.51 | i | 136.5* | 0.42 | 90.3%* | 78.0%*
CCOC(=O)c1cc(C#N)c(Oc2ccccc2)nc1-c1ccccc1 | i | -3.0 | i | 7* | -0.2 | i | 88.0* | 0.329* | 112.0%* | 96.5%*
CN1CC=C2C(C#N)=C(N)C(C#N)(C#N)C(c3ccsc3)C2C1 (stereo unspecified) | i | -9.7 | i | i | -0.22 | i | / | / | / | /
COc1ccccc1N1CCN(C(=S)Nc2cccc(C)c2)CC1 | i | -8.4 | i | i | 0.04 | i | / | / | / | /
CCN1CCN(CCNC(=O)c2ccc3nc(-c4cccc(C)c4)c(-c4cccc(C)c4)nc3c2)CC1 | i | -32.0 | i | 8* | -1.65 | i | 76.0* | 0.315* | 91.3%* | 162.5%*
CC(Oc1ccc(Br)cc1)C(=O)N1CCc2ccccc21 (stereo unspecified) | i | -11.6 | i | i | 0.51 | i | / | / | / | /

Screens: PubChem BioAssay, Johns Hopkins Ion Channel Center
